Assay results as given in ChEMBL document CHEMBL4814077, “Discovery of Surfactins as Inhibitors of MicroRNA Processing Using Cat-ELCCA” (ACS Med Chem Lett, 2021).
Calls of active or inactive are those of the source. The calls are words filed in the database; no cut-off is given here. *1 amine or outer side, *2 acyl side, *3 side chain or, on linkers, in order; H or OH if unused. Where a SMILES comes first, the peptide text is derived from it. Bridges are numbered along the chain shown (N, C = ends). The star is where a group is joined. ξ: configuration not given here. Pentadecanoyl(3ξ-OH,15-Gua) = N=C(N)NCCCCCCCCCCCCC(O)CC(=O)*; X1 = CCC(C)CCCCCCCCC(CC(=O)[*:1])O[*:2]; X7 = CC(C)CCCCCCCCCC(CC(=O)[*:1])O[*:2]; X3 = CC(C)CCCCCCCCC(CC(=O)[*:1])O[*:2]; X5 = CCC(C)CCCCCCC(CC(=O)[*:1])O[*:2]; X2 = CCCCCCCCCCCC(CC(=O)[*:1])O[*:2]; X4 = CCCCCCCCCCC(CC(=O)[*:1])O[*:2]; X6 = CCCCCCCCCC(CC(=O)[*:1])O[*:2]

Legend:
Pre-let-7d miRNA [1] = test: Inhibition of Dicer-mediated pre-let-7d miRNA (unknown origin) processing using […] as substrate incubated for 15 mins by cat-ELCCA assay; format: nucleic-acid assay
In short: (§1)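 Cat-ELCCA format with immobilized pre-miRNA (pre-miR-21, or pre-let-7d as a related control substrate) processed by excess Dicer. Integrity of the terminal loop is read by trans-cyclooctene/methyltetrazine click ligation of modified HRP, giving chemiluminescent signal amplification. Assay buffer contains detergent. Dose–response curves give IC50 values reported as 95% confidence intervals.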

Pre-let-7d miRNA [2] = test: Binding affinity to pre-let-7d miRNA (unknown origin) by SPR assay; format: nucleic-acid assay
microRNA 21 [3] = test: Inhibition of Dicer-mediated pre-miRNA-21 (unknown origin) processing using […] as substrate incubated for 15 mins by cat-ELCCA assay; format: nucleic-acid assay; in short: as §1
microRNA 21 [4] = test: Binding affinity to pre-miRNA-21 (unknown origin) by SPR assay; format: nucleic-acid assay
microRNA 21 [5] = test: Inhibition of pre-miRNA-21 (unknown origin) assessed as reduction in miRNA/Dicer interaction at 10 to 120 uM incubated for 40 mins by EMSA assay; format: nucleic-acid assay; conditions: dose 10-120 µM
Pre-let-7d miRNA [6] = test: Inhibition of pre-let-7d miRNA maturation in human HeLa cells transfected with firefly luciferase reporter gene assessed as reduction in luciferase gene expression at 100 uM incubated for 48 hrs by pmiRGlo-dual luciferase reporter assay; format: cell-based
In short: (§2)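 HeLa cells transiently transfected with pmiRGLO dual-luciferase reporters carrying miRNA target sites (miR-21 or let-7d) in the firefly luciferase 3′ UTR. Cells treated at 100 μM; luminescence read after 48 h. miR-21 mismatch reporter and empty-vector controls were included. Significance given as p values.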

microRNA 21 [7] = test: Inhibition of pre-miRNA-21 maturation in human HeLa cells transfected with firefly luciferase reporter gene assessed as reduction in luciferase gene expression at 100 uM incubated for 48 hrs by pmiRGlo-dual luciferase reporter assay; format: cell-based; in short: as §2
HeLa = test: Cytotoxicity against human HeLa cells assessed as reduction in cell viability at 100 uM incubated for 48 hrs by CellTiter Glo assay; format: cell-based

Row | IC50 (Pre-let-7d miRNA [1]) [µM] | inhibition (Pre-let-7d miRNA [1]) | Kd (Pre-let-7d miRNA [2]) [µM] | IC50 (microRNA 21 [3]) [µM] | inhibition (microRNA 21 [3]) | Kd (microRNA 21 [4]) [µM] | inhibition (microRNA 21 [5]) | SMILES | inhibition (Pre-let-7d miRNA [6]) | inhibition (microRNA 21 [7]) | Activity (HeLa)
1 | 54 | Dose-Dependent Effect | 1.4 | 48 | Dose-Dependent Effect | 0.73 |  | CCCCCCCCCCCC1CC(=O)N[C@@H](CCC(=O)O)C(=O)N[C@@H](CC(C)C)C(=O)N[C@@H](CC(C)C)C(=O)N[C@@H](C(C)C)C(=O)N[C@@H](CC(=O)O)C(=O)N[C@@H](CC(C)C)C(=O)N[C@@H](CC(C)C)C(=O)O1 (stereo partly drawn) (ELLVDLL; linker N-C via X2) |  |  | 
2 | 97 | Dose-Dependent Effect | 0.3 | 71 | Dose-Dependent Effect | 0.38 |  | CCCCCCCCCCC1CC(=O)N[C@@H](CCC(=O)O)C(=O)N[C@@H](CC(C)C)C(=O)N[C@@H](CC(C)C)C(=O)N[C@@H](C(C)C)C(=O)N[C@@H](CC(=O)O)C(=O)N[C@@H](CC(C)C)C(=O)N[C@@H](CC(C)C)C(=O)O1 (stereo partly drawn) (ELLVDLL; linker N-C via X4) |  |  | 
3 |  | inactive |  |  | inactive |  |  | CC(C)[C@@H]1NC(=O)[C@@H](C(C)C)NC(=O)[C@@H](NC(=O)CC(O)CCCCCCCCCCCCNC(=N)N)[C@@H](C)OC(=O)[C@@H](C)NC(=O)[C@@H](CC(N)=O)NC(=O)[C@@H]([C@H](C)O)NC1=O (stereo partly drawn) |  |  | 
4 |  | inactive |  |  | inactive |  |  | CC(C)CCCCCCCCCC1CC(=O)N[C@@H](CCC(=O)O)C(=O)N[C@@H](CC(C)C)C(=O)N[C@@H](CC(C)C)C(=O)N[C@@H](C(C)C)C(=O)N[C@@H](CC(=O)O)C(=O)N[C@@H](CC(C)C)C(=O)N[C@@H](CC(C)C)C(=O)O1 (stereo partly drawn) (ELLVDLL; linker N-C via X7) |  |  | 
5 |  | inactive |  |  | inactive |  |  | CC1NC(=O)C(CCC(N)=O)NC(=O)C(C(C)O)NC(=O)C(C(C)C)NC(=O)C(C(C)C)NC(=O)C(NC(=O)CC(O)CCCCCCCCCCCCNC(=N)N)C(C)OC1=O (stereo not drawn) ({Pentadecanoyl(3ξ-OH,15-Gua)}-TVVTQA; ester 1-C; configuration not given here) |  |  | 
6 | > 200 |  |  | > 200 |  |  |  | CCC(C)CCCCCCC1CC(=O)N[C@@H](CCC(=O)O)C(=O)N[C@@H](CC(C)C)C(=O)N[C@@H](CC(C)C)C(=O)N[C@@H](C(C)C)C(=O)N[C@@H](CC(=O)O)C(=O)N[C@@H](CC(C)C)C(=O)N[C@@H](CC(C)C)C(=O)O1 (stereo partly drawn) (ELLVDLL; linker N-C via X5) |  |  | 
7 | > 200 |  |  | > 200 |  |  |  | CCCCCCCCCC1CC(=O)N[C@@H](CCC(=O)O)C(=O)N[C@@H](CC(C)C)C(=O)N[C@@H](CC(C)C)C(=O)N[C@@H](C(C)C)C(=O)N[C@@H](CC(=O)O)C(=O)N[C@@H](CC(C)C)C(=O)N[C@@H](CC(C)C)C(=O)O1 (stereo partly drawn) (ELLVDLL; linker N-C via X6) |  |  | 
8 | 54 | Dose-Dependent Effect | 1.2 | 38 | Dose-Dependent Effect | 0.78 | inactive | CCC(C)CCCCCCCCC1CC(=O)N[C@@H](CCC(=O)O)C(=O)N[C@@H](CC(C)C)C(=O)N[C@@H](CC(C)C)C(=O)N[C@@H](C(C)C)C(=O)N[C@@H](CC(=O)O)C(=O)N[C@@H](CC(C)C)C(=O)N[C@@H](CC(C)C)C(=O)O1 (stereo partly drawn) (ELLVDLL; linker N-C via X1) | inactive | Active | Toxic
9 | 70 | Dose-Dependent Effect | 2.5 | 52 | Dose-Dependent Effect | 0.43 |  | CC(C)CCCCCCCCC1CC(=O)N[C@@H](CCC(=O)O)C(=O)N[C@@H](CC(C)C)C(=O)N[C@@H](CC(C)C)C(=O)N[C@@H](C(C)C)C(=O)N[C@@H](CC(=O)O)C(=O)N[C@@H](CC(C)C)C(=O)N[C@@H](CC(C)C)C(=O)O1 (stereo partly drawn) (ELLVDLL; linker N-C via X3) |  |  | 
